According to ChEMBL document CHEMBL1124779, “Synthesis and antitumor activity of 1-[[(dialkylamino)alkyl]amino]-4-methyl-5H-pyrido[4,3-b]benzo[e]- and -benzo[g])indoles. A new class of antineoplastic agents” (1990):
In brackets after ≈: the same amount, converted by molar mass.

Tests used:
L1210 [1] = assay: Tested for cytotoxicity in the multiple tumor disk diffusion soft agar assay at the dose of 15 ug/disk against leukemia L1210; range is 475-600; type: functional, Mus musculus
Summary of the method: (§1)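 Soft agar disk diffusion: bottom layer 0.8% noble agar, top layer 0.47% noble agar, both in 1:1 CMRL-Fischer medium with 11% horse serum. Top layer seeded with 5×10^3 L1210 cells or 10^6 solid tumor cells (C38, PO3). Drug applied on a dried 6-mm filter-paper disk. Incubation 7-11 days. Inhibition zone measured by inverted microscope, in units (1 unit = 30 μm).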

L1210 [2] = assay: Cytotoxicity in the multiple tumor disk diffusion soft agar assay at the dose of 15 ug/disk against leukemia L1210; type: functional, Mus musculus; summary of the method: as §1
P388 [3] = assay: In vivo T/C (survival time treated/survival time control x 100) was determined against P388 leukemia cells at 40 mg/Kg; type: functional, Mus musculus
Summary of the method: (§2)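 B6D2 F1 mice, at least five per group, were inoculated ip on day 0 with 10^6 viable P388 cells (25 mL/kg). Compounds were dissolved in distilled water and given ip (25 mL/kg) daily on days 1–4. Mortality was checked daily, with necropsy of dead animals. T/C×100 was median survival, treated versus control. Survivors beyond 50 days counted as cured and were excluded from the median.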

P388 [4] = assay: In vitro cytotoxicity was determined against P388 leukemia cells; type: functional; conditions: Mus musculus, read-out: ID50 (the source's name)
Summary of the method: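 P388 cells in exponential growth, RPMI 1640 with 2 mM glutamine, 10 μM 2-mercaptoethanol and 10% FCS, 5% CO2, 37 °C. Cells at 10^5 cells/mL. Drugs in distilled water added on day 0. Cells counted by Coulter counter after 96 h. ID50 (μg/mL, 50% inhibition of proliferation) estimated by regression of concentration/response data.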

[5] = Tested for cytotoxicity in the multiple tumor disk diffusion soft agar assay at the dose of 15 ug/disk against solid tumor C38; range is 450-525; type: functional, Mus musculus; summary of the method: as §1
[6] = Cytotoxicity in the multiple tumor disk diffusion soft agar assay at the dose of 15 ug/disk against solid tumor PO3; type: functional, Mus musculus; summary of the method: as §1
L1210 [7] = assay: Tested for cytotoxicity in the multiple tumor disk diffusion soft agar assay at the dose of 15 ug/disk against leukemia L1210; range is 450-525; type: functional, Mus musculus; summary of the method: as §1
[8] = Cytotoxicity in the multiple tumor disk diffusion soft agar assay at the dose of 15 ug/disk against solid tumor C38.; type: functional, Mus musculus; summary of the method: as §1
L1210 [9] = assay: Tested for cytotoxicity in the multiple tumor disk diffusion soft agar assay at the dose of 15 ug/disk against leukemia L1210; range is 550-680; type: functional, Mus musculus; summary of the method: as §1
L1210 [10] = assay: Tested for cytotoxicity in the multiple tumor disk diffusion soft agar assay at the dose of 15 ug/disk against leukemia L1210; type: functional, Mus musculus; summary of the method: as §1
P388 [11] = assay: In vivo T/C (survival time treated/survival time control x 100) was determined against P388 leukemia cells at 20 mg/Kg; type: functional, Mus musculus; summary of the method: as §2
[12] = Tested for cytotoxicity in the multiple tumor disk diffusion soft agar assay at the dose of 15 ug/disk against solid tumor PO3; range is 300-450; type: functional, Mus musculus; summary of the method: as §1
L1210 [13] = assay: Tested for cytotoxicity in the multiple tumor disk diffusion soft agar assay at the dose of 15 ug/disk against leukemia L1210; U = 32 uM; type: functional, Mus musculus; summary of the method: as §1
[14] = Tested for cytotoxicity in the multiple tumor disk diffusion soft agar assay at the dose of 15 ug/disk against solid tumor C38; U = 32 uM; type: functional, Mus musculus; summary of the method: as §1
L1210 [15] = assay: Tested for cytotoxicity in the multiple tumor disk diffusion soft agar assay at the dose of 15 ug/disk against leukemia L1210; range is 300-380; type: functional, Mus musculus; summary of the method: as §1
[16] = Tested for cytotoxicity in the multiple tumor disk diffusion soft agar assay at the dose of 15 ug/disk against solid tumor PO3; type: functional, Mus musculus; summary of the method: as §1
L1210 [17] = assay: In vivo T/C (survival time treated/survival time control x 100) was determined against L1210 leukemia cells at 40 mg/Kg; type: functional, Mus musculus
Summary of the method: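 B6D2 F1 mice, at least five per group, were inoculated ip on day 0 with 10^5 viable L1210 cells (25 mL/kg). Compounds were dissolved in distilled water and given ip (25 mL/kg) on days 1–4. Deaths were checked daily, with necropsy to separate tumor from toxic death. T/C×100 was median survival of treated over controls. Mice surviving over 50 days counted as cured and were excluded from the median.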

| SMILES | Cytotoxicity (L1210 [2]) [U] | T/C x100 (P388 [3]) | IC50 (P388 [4]) [µg/mL] | Cytotoxicity [6] [U] | Cytotoxicity [8] [U] | T/C x100 (P388 [11]) | further results |
| --- | --- | --- | --- | --- | --- | --- | --- |
| Cc1cnc(NCCCN(C)C)c2c3c4ccccc4ccc3n(C)c12 | 425 | 164 | 0.05 (≈ 0.144 µM) | 550 | – | – | Cytotoxicity (L1210 [1]): 475 U; Cytotoxicity [5]: 450 U |
| COc1ccc2c(ccc3[nH]c4c(C)cnc(NCC(C)CN(C)C)c4c32)c1 (stereo not drawn) | 425 | 151 | 0.55 (≈ 1.46 µM) | 375 | 425 | – | Cytotoxicity (L1210 [7]): 450 U |
| COc1ccc2c(ccc3c2c2c(NCCCN(C)C)ncc(C)c2n3C)c1 | 425 | 150 | 0.5 (≈ 1.33 µM) | 200 | 325 | – | Cytotoxicity (L1210 [9]): 550 U |
| Cc1c[nH]c(NCCCN(C)C)c2c3ccc4c(O)cccc4c3nc1-2 | 450 | – | 0.05 (≈ 0.143 µM) | – | 400 | 169 | Cytotoxicity (L1210 [10]): 500 U; Cytotoxicity [12]: 300 U |
| CCN(CC)CCCNc1ncc(C)c2c1c1ccc3ccccc3c1n2C | – | – | 0.375 (≈ 1 µM) | – | – | 108 | Cytotoxicity (L1210 [13]): 450 U; Cytotoxicity [14]: 500 U; Cytotoxicity (L1210 [15]): 300 U; Cytotoxicity [16]: 200 U |
| CCN(CC)CCCNc1[nH]cc(C)c2nc3ccc4cc(OC)ccc4c3c1-2 | – | 189 | 1 (≈ 2.56 µM) | – | – | – | T/C x100 (L1210 [17]): 112 |
